This experiment addresses T1, Cytochrome P450 2B1 (Rattus norvegicus, UniProt P00176).
T1 sequence (P00176 whole entry): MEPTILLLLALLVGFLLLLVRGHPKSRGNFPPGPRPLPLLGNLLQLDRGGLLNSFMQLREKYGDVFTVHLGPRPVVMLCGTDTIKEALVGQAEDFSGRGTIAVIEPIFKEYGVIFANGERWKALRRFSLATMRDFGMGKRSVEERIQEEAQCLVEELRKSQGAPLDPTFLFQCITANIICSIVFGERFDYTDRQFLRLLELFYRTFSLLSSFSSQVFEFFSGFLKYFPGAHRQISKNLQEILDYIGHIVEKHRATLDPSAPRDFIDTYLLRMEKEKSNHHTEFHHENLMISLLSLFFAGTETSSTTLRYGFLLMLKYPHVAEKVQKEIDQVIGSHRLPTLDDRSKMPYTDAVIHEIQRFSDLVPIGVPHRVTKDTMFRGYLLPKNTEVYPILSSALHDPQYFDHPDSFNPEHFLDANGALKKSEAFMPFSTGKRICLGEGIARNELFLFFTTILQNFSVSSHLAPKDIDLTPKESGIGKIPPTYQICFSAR
Nature of the experiment: Inhibitory potency to aminopyrine N-demethylase activity (P450) in hepatic microsomes from phenobarbitone-induced rats. In short, it runs like this:
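Microsomes (105000g pellet) from livers of male Wistar rats (100–150 g) given phenobarbitone ip on consecutive days. A 3.0 mL mix in 0.1 M K phosphate, pH 7.4, held aminopyrine 1.61 μmol, NADPH-generating system, semicarbazide and 5.6 mg protein, run 15 min. Formaldehyde was read by Nash/Hantzsch. Inhibitor went in DMSO or 0.07 M HCl, with solvent in controls. I50 came from seven concentrations.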

Usually IC50 stands for the concentration at which inhibition is half-maximal. Low values mean higher potency, high ones lower potency. The compound `CCCCCc1nc2cc(NC(C)=O)ccc2[nH]1` yielded an IC50 of 158 µM.
`Cc1ccc2[nH]cnc2c1` [5-methyl-1H-benzimidazole] displayed an IC50 of 575 µM.
The compound `FC(F)(F)c1nc2ccccc2[nH]1` had an IC50 of 257 µM.
`CC(C)(C)c1nc2ccccc2[nH]1` registered a half-inhibitory concentration (IC50) of 302 µM.
`Fc1ccc2[nH]cnc2c1` registered an IC50 of 437 µM.
As for `Cc1cccc2[nH]cnc12`, the figure is 525 µM; as for `CCCc1nc2cc(C)c(C)cc2[nH]1`, 110 µM.
As for `CCCCc1nc2ccccc2[nH]1`, the figure is 120 µM; as for `Cc1nc2cc(NC(=O)c3ccccc3)ccc2[nH]1`, 302 µM.
As for `Cc1nc2ccc([N+](=O)[O-])cc2[nH]1`, the figure is 219 µM; as for `OC(c1ccccc1)c1nc2ccccc2[nH]1` (stereo not drawn), 158 µM; as for `Clc1ccc2[nH]cnc2c1`, 158 µM.
Consider `CC(=O)Nc1ccc2nc(C)[nH]c2c1`, for which half-maximal inhibition (IC50) required 1260 µM.
As for `CCCCC(=O)Nc1ccc2nc(C)[nH]c2c1`, the figure is 417 µM; as for `NCc1nc2ccccc2[nH]1`, 457 µM; as for `CC(C)c1nc2ccccc2[nH]1`, 537 µM.
Turning to `CC(=O)Nc1cc(Cl)cc2[nH]c(C)nc12`, half-maximal inhibition (IC50) required 309 µM.
As for `CC(C)Cc1nc2ccccc2[nH]1`, the figure is 158 µM; as for `O=[N+]([O-])c1cccc2[nH]cnc12`, 468 µM.
As for `c1ccc2[nH]c(C3CC3)nc2c1`, the figure is 251 µM; as for `c1cncc(-c2nc3ccccc3[nH]2)c1`, 200 µM; as for `O=[N+]([O-])c1cc(Cl)cc2[nH]cnc12`, 129 µM.
As for `ClCc1nc2ccccc2[nH]1`, the figure is 141 µM.
In the case of `Cc1ccc2nc(C)[nH]c2c1`, the 50% inhibitory concentration (IC50) is 479 µM.
`Cc1nc2c(C)c(C)ccc2[nH]1`: the midpoint of inhibition, the IC50, lay at 251 µM.
The compound `O=[N+]([O-])c1ccc2[nH]cnc2c1` [5-Nitro-1H-benzoimidazole] displayed an IC50 of 309 µM.
Regarding `CCc1nc2ccc(C)cc2[nH]1`, the half-inhibitory concentration (IC50) turned out to be 269 µM.
As for `Cc1nc2cc(Cl)ccc2[nH]1`, the figure is 151 µM.

The record behind these values is BindingDB's records for doi:10.1021/jm00350a002 (1982).
